Active and inactive are the calls of the source. No cut-off for these calls is given here.
Tests used:
HUVEC [1] = experiment: Cytotoxicity against HUVEC assessed as reduction in cell number at 10 uM after 48 hrs by MTT assay; type: functional, Homo sapiens
Method in brief: (§1)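 Cells seeded at 10×10^3 (MCF7) or 15×10^3 (HUVEC, primary from umbilical cords, passages 2-3) per well, exposed to agents at different concentrations up to 10 µM for 48 h. MTT added at 1/10 medium volume, 2 h at 37°C, formazan dissolved in acidified isopropanol, absorbance read at 490 nm. Confirmed by haemocytometer counts. IC50 and maximal percent decrease interpolated from graphs. Mean ± S.E.M. versus untreated cells.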

MCF7 [2] = experiment: Decrease in pleiotrophin secretion in conditioned media of human MCF7 cells at 10 uM after 24 hrs by Western blot analysis; type: functional, cell-based
Method in brief: (§2)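 MCF7 cells treated with 10 µM agent for 24 h. PTN in the whole conditioned medium was captured on heparin-Sepharose for 16 h at 4°C and eluted in reducing Laemmli buffer. Lysates were run in parallel. Blots were probed with mouse anti-PTN (1:1,000), normalised to β-actin, and quantified by densitometry as percent of untreated (n=3).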

MCF7 [3] = experiment: Induction of necrosis in human MCF7 cells at 10 uM after 48 hrs by Annexin V-FITC/PI staining based flow cytometry; type: functional, cell-based
Chorioallantoic membrane = experiment: In vivo antiangiogenic activity in Leghorn chicken embryo chorioallantoic membrane assessed as decrease in total vessel length at 10 nmol/egg after 48 hrs relative to control; type: functional, Gallus gallus; design: scale not given: the % may be the effect or the level left
Method in brief: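 Windows opened in fertilized Leghorn eggs on day 4. On day 9, agent in 20 µl PBS applied to 1 cm² of CAM inside a plastic ring. After 48 h at 37°C, CAMs fixed in situ, excised and air-dried. Total vessel length measured by image analysis as percent change versus control. At least three experiments, 10–20 eggs per point.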

MCF7 [4] = experiment: Cytotoxicity against human MCF7 cells assessed as reduction in cell number at 10 uM after 48 hrs by MTT assay; type: functional; method in brief: as §1
MCF7 [5] = experiment: Induction of ROS production in human MCF7 cells after 4 to 6 hrs by carboxy-H2DCFDA dye based fluorescence assay; type: functional, cell-based
Method in brief: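 MCF7 cells seeded at 15×10^3/well, exposed to agents 24 h later for 4 h. After PBS washes, cells loaded with 50 µM carboxy-H2DCFDA for 15 min in the dark. Fluorescence read at excitation 492–495 nm and emission 517–527 nm.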

HUVEC [6] = experiment: Cytotoxicity against HUVEC assessed as reduction in cell number after 48 hrs by MTT assay; type: functional, cell-based; settings: Homo sapiens; method in brief: as §1
MCF7 [7] = experiment: Induction of apoptosis in human MCF7 cells at 10 uM after 48 hrs by Annexin V-FITC/PI staining based flow cytometry; type: functional, cell-based
MCF7 [8] = experiment: Decrease in pleiotrophin protein expression in human MCF7 cell lysate at 10 uM after 24 hrs by Western blot analysis; type: functional, cell-based; method in brief: as §2
MCF7 [9] = experiment: Cytotoxicity against human MCF7 cells assessed as reduction in cell number after 48 hrs by MTT assay; type: functional, cell-based; settings: for IC50: MCF7, 48 h; method in brief: as §1
MCF7 [10] = experiment: Cytotoxicity against human MCF7 cells assessed as reduction in cell number at 10 uM cotreated with spermidine after 48 hrs by MTT assay; type: functional, cell-based
Method in brief: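 MCF7 cells given the conjugate, the unconjugated artemisinin derivative, spermidine, or the derivative plus spermidine, each at 10 µM, for 48 h. Cell number measured by MTT at 490 nm after formazan solubilisation in acidified isopropanol. Reported as mean ± S.E.M. relative to untreated cells.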

C[C@H]1[C@@H](CCCOC(=O)NCCCCNC(=O)OCCC[C@H]2O[C@@H]3O[C@@]4(C)CC[C@H]5[C@H](C)CC[C@@H]([C@H]2C)[C@@]35OO4)O[C@@H]2O[C@@]3(C)CC[C@H]4[C@H](C)CC[C@@H]1[C@@]24OO3
Efficacy (HUVEC [1]): 27%
Activity (MCF7 [2]): Active
Activity (MCF7 [3]): inactive
Activity (Chorioallantoic membrane): 14.3%
Efficacy (MCF7 [4]): 61%
Activity (MCF7 [5]): Active
IC50 (HUVEC [6]): 3600 nM
Activity (MCF7 [7]): inactive
Activity (MCF7 [8]): Active
Activity (MCF7 [9]): Dose-dependent effect
IC50 (MCF7 [9]): 1000 nM

COC(=O)N(CCCCNC(=O)OCCOCCN1C(=O)[C@H](C)[C@@H]2CC[C@@H](C)[C@@H]3CC[C@@]4(C)OO[C@]32[C@H]1O4)CCCNC(=O)OCCOCCN1C(=O)[C@H](C)[C@@H]2CC[C@@H](C)[C@@H]3CC[C@@]4(C)OO[C@]32[C@H]1O4
Efficacy (MCF7 [4]): 39%
Activity (MCF7 [9]): Dose-dependent effect
IC50 (MCF7 [9]): 999 nM

C[C@H]1[C@@H](CCCO)O[C@@H]2O[C@]3(C)CC[C@H]4[C@H](C)CC[C@@H]1[C@@]24OO3
Activity (MCF7 [10]): inactive

C[C@H]1[C@@H](OCCOCCOC(=O)NCCCCNC(=O)OCCOCCO[C@H]2O[C@@H]3O[C@@]4(C)CC[C@H]5[C@H](C)CC[C@@H]([C@H]2C)[C@@]35OO4)O[C@@H]2O[C@@]3(C)CC[C@H]4[C@H](C)CC[C@@H]1[C@@]24OO3
Efficacy (MCF7 [4]): 50%
Activity (MCF7 [9]): Dose-dependent effect
IC50 (MCF7 [9]): 1000 nM

C[C@@H]1CC[C@H]2[C@@H](C)C(=O)O[C@@H]3O[C@@]4(C)CC[C@@H]1[C@]32OO4 [ARTEMISININ]
Efficacy (HUVEC [1]): 22%
Activity (MCF7 [2]): Active
Activity (MCF7 [3]): inactive
Activity (Chorioallantoic membrane): 6.3%
Efficacy (MCF7 [4]): 14%
Activity (MCF7 [5]): Active
IC50 (HUVEC [6]): 1100 nM
Activity (MCF7 [7]): inactive
Activity (MCF7 [8]): Active
Activity (MCF7 [9]): Dose-dependent effect

COC(=O)N(CCCCNC(=O)OCCOCCO[C@H]1O[C@@H]2O[C@@]3(C)CC[C@H]4[C@H](C)CC[C@@H]([C@H]1C)[C@@]24OO3)CCCNC(=O)OCCOCCO[C@H]1O[C@@H]2O[C@@]3(C)CC[C@H]4[C@H](C)CC[C@@H]([C@H]1C)[C@@]24OO3
Efficacy (MCF7 [4]): 11.2%

COC(=O)N(CCCCN(CCCNC(=O)OCCOCCO[C@H]1O[C@@H]2O[C@@]3(C)CC[C@H]4[C@H](C)CC[C@@H]([C@H]1C)[C@@]24OO3)C(=O)OC)CCCNC(=O)OCCOCCO[C@H]1O[C@@H]2O[C@@]3(C)CC[C@H]4[C@H](C)CC[C@@H]([C@H]1C)[C@@]24OO3
Efficacy (MCF7 [4]): 64%
Activity (MCF7 [9]): Dose-dependent effect
IC50 (MCF7 [9]): 1000 nM

COC(=O)N(CCCCN(CCCNC(=O)OCCOCCN1C(=O)[C@H](C)[C@@H]2CC[C@@H](C)[C@@H]3CC[C@@]4(C)OO[C@]32[C@H]1O4)C(=O)OC)CCCNC(=O)OCCOCCN1C(=O)[C@H](C)[C@@H]2CC[C@@H](C)[C@@H]3CC[C@@]4(C)OO[C@]32[C@H]1O4
Efficacy (MCF7 [4]): 48%
Activity (MCF7 [9]): Dose-dependent effect
IC50 (MCF7 [9]): 1000 nM

COC(=O)N(CCCCN(CCCNC(=O)OCCC[C@H]1O[C@@H]2O[C@@]3(C)CC[C@H]4[C@H](C)CC[C@@H]([C@H]1C)[C@@]24OO3)C(=O)OC)CCCNC(=O)OCCC[C@H]1O[C@@H]2O[C@@]3(C)CC[C@H]4[C@H](C)CC[C@@H]([C@H]1C)[C@@]24OO3
Efficacy (HUVEC [1]): 27%
Activity (MCF7 [2]): Active
Activity (MCF7 [3]): inactive
Activity (Chorioallantoic membrane): 22%
Efficacy (MCF7 [4]): 70%
Activity (MCF7 [5]): Active
IC50 (HUVEC [6]): 7500 nM
Activity (MCF7 [7]): inactive
Activity (MCF7 [8]): Active
Activity (MCF7 [9]): Dose-dependent effect
IC50 (MCF7 [9]): 1000 nM

COC(=O)N(CCCCNC(=O)OCCC[C@H]1O[C@@H]2O[C@@]3(C)CC[C@H]4[C@H](C)CC[C@@H]([C@H]1C)[C@@]24OO3)CCCNC(=O)OCCC[C@H]1O[C@@H]2O[C@@]3(C)CC[C@H]4[C@H](C)CC[C@@H]([C@H]1C)[C@@]24OO3
Efficacy (HUVEC [1]): 35%
Activity (MCF7 [2]): Active
Activity (MCF7 [3]): inactive
Activity (Chorioallantoic membrane): 12%
Efficacy (MCF7 [4]): 76%
Activity (MCF7 [5]): inactive
IC50 (HUVEC [6]): 1200 nM
Activity (MCF7 [7]): inactive
Activity (MCF7 [8]): Active
Activity (MCF7 [9]): Dose-dependent effect
IC50 (MCF7 [9]): 1000 nM

C[C@@H]1CC[C@H]2[C@@H](C)C(=O)N(CCOCCOC(=O)NCCCCNC(=O)OCCOCCN3C(=O)[C@H](C)[C@@H]4CC[C@@H](C)[C@@H]5CC[C@@]6(C)OO[C@]54[C@H]3O6)[C@@H]3O[C@@]4(C)CC[C@@H]1[C@@]23OO4
Efficacy (HUVEC [1]): 23%
Activity (MCF7 [2]): Active
Activity (MCF7 [3]): inactive
Efficacy (MCF7 [4]): 52%
Activity (MCF7 [5]): Active
IC50 (HUVEC [6]): 2300 nM
Activity (MCF7 [7]): inactive
Activity (MCF7 [8]): Active
Activity (MCF7 [9]): Dose-dependent effect
IC50 (MCF7 [9]): 999 nM

C[C@H]1[C@@H](O)O[C@@H]2O[C@@]3(C)CC[C@H]4[C@H](C)CC[C@@H]1[C@@]24OO3 [ARTENIMOL]
Efficacy (HUVEC [1]): 28%
Activity (Chorioallantoic membrane): 2.8%
IC50 (HUVEC [6]): 1400 nM
